The text below walks through data of ChEMBL document CHEMBL1135597, “A thymidine phosphorylase-stable analogue of BVDU with significant antiviral activity” (J Med Chem, 2002).

The test system of one assay is E6SM. Description: […] in E6SM cell cultures of human embryonic skin-muscle. It counts as functional.
For assay [1], the system named is Human alphaherpesvirus 1. Description: Inhibitory activity against HSV-1 (McIntyre) replication in E6SM cell cultures of human embryonic skin-muscle. The class given is functional, organism-based. Particulars: Human alphaherpesvirus 1, E6SM. The essentials:
(§1)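 Confluent human embryonic skin-muscle (E6SM) cell cultures were infected with 100 CCID50 of virus. After 1 h adsorption, residual virus was removed and cultures were incubated with test compound at varying concentrations […]. Cytopathicity was scored once complete in infected control cultures. EC50 is the concentration that inhibits virus-induced cytopathicity by 50%.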

A short description of assay [2]: Inhibitory activity against HSV-1 (KOS) replication in E6SM cell cultures of human embryonic skin-muscle. The class given is functional, cell-based. Particulars: Human alphaherpesvirus 1, E6SM. In outline:
as §1

Assay [3] is described as follows: Inhibitory activity against TK-deficient HSV-1 (KOS) replication in E6SM cell cultures of human embryonic skin-muscle. The class given is functional, cell-based. Particulars: Human alphaherpesvirus 1, E6SM. In outline:
as §1

For assay [4], the system named is Human alphaherpesvirus 1. The assay is described as follows: Inhibitory activity against HSV-1 (F) replication in E6SM cell cultures of human embryonic skin-muscle. It counts as functional, organism-based. Particulars: Human alphaherpesvirus 1, E6SM. In outline: as §1
Another assay relates to Vaccinia virus. Description: Inhibitory activity against vaccinia virus (VV) replication in E6SM cell cultures of human embryonic skin-muscle. It counts as functional, organism-based. Particulars: Orthopoxvirus vaccinia. The essentials: as §1
Assay [5] deals with Vesicular stomatitis virus. The assay is described as follows: Inhibitory activity against vesicular stomatitis virus (VSV) replication in E6SM cell cultures of human embryonic skin-muscle. The class given is functional, organism-based. The essentials:
as §1

≈ marks a conversion by molar mass, not a printed value. Where only a bound is given, the exact number is not on record here.

For orientation: EC50 means the concentration at which the effect is half-maximal. Low readings indicate higher potency in that assay, high ones lower potency in that assay. As to `Nc1nc2c(ncn2COCCO)c(=O)[nH]1` [ACYCLOVIR], the MCC with E6SM is above 400 µg/mL. In addition, the 50% effective concentration (EC50) was 0.077 µg/mL (≈ 0.342 µM) in the assay on Human alphaherpesvirus 1 [1]; 0.077 µg/mL (≈ 0.342 µM) in assay [2]; 48 µg/mL (≈ 213 µM) in assay [3]; 0.077 µg/mL (≈ 0.342 µM) with Human alphaherpesvirus 1 [4]; above 400 µg/mL with Vaccinia virus; above 400 µg/mL in assay [5].

`NC(=O)c1ncn([C@@H]2O[C@H](CO)[C@@H](O)[C@H]2O)n1` [RIBAVIRIN] showed an MCC in the assay with E6SM above 400 µg/mL. The EC50 was 240 µg/mL (≈ 983 µM) in the assay on Human alphaherpesvirus 1 [1]; 48 µg/mL (≈ 197 µM) in assay [2]; 240 µg/mL (≈ 983 µM) in assay [3]; 48 µg/mL (≈ 197 µM) in the assay with Human alphaherpesvirus 1 [4]; 240 µg/mL (≈ 983 µM) in the assay with Vaccinia virus; above 400 µg/mL in assay [5].

Molecule `O=c1[nH]c(=O)n([C@H]2C[C@H](O)[C@@H](CO)O2)cc1/C=C/Br` [BRIVUDINE] came in with an MCC with E6SM above 400 µg/mL. Besides, the EC50 was 0.026 µg/mL (≈ 0.078 µM) in the assay on Human alphaherpesvirus 1 [1]; 0.026 µg/mL (≈ 0.078 µM) in assay [2]; 240 µg/mL (≈ 720 µM) in assay [3]; 0.026 µg/mL (≈ 0.078 µM) in the assay on Human alphaherpesvirus 1 [4]; 1.9 µg/mL (≈ 5.7 µM) with Vaccinia virus; above 400 µg/mL in assay [5].

Regarding `Nc1nc2c(ncn2COC(CO)CO)c(=O)[nH]1` [GANCICLOVIR], in the assay on E6SM, the MCC was above 100 µg/mL. Besides, the EC50 in the assay with Human alphaherpesvirus 1 [1] was 0.019 µg/mL (≈ 0.0744 µM); in assay [2] it was 0.019 µg/mL (≈ 0.0744 µM); in assay [3] it was 2.4 µg/mL (≈ 9.4 µM); with Human alphaherpesvirus 1 [4], 0.019 µg/mL (≈ 0.0744 µM); with Vaccinia virus it was above 100 µg/mL; in assay [5], above 100 µg/mL.

In turn, `O=c1[nH]c(=O)n([C@@H]2CO[C@H](CO)C2)cc1/C=C/Br` yielded an MCC in the assay on E6SM above 400 µg/mL. Further, the EC50 was 9.6 µg/mL (≈ 30.3 µM) in the assay on Human alphaherpesvirus 1 [1]; 2.6 µg/mL (≈ 8.2 µM) in assay [2]; above 400 µg/mL in assay [3]; 1.9 µg/mL (≈ 5.99 µM) in the assay with Human alphaherpesvirus 1 [4]; above 400 µg/mL in the assay on Vaccinia virus; above 400 µg/mL in assay [5].
